By pKi is commonly meant the negative decadic logarithm of the Ki, by convention in mol/L.

We go through 13 molecules from PMC6815263 (European journal of medicinal chemistry, 2019).

The structures appear in SMILES notation. pKi: −log10 of the molar value.

For experiment [1], the target named is human TRPV1 (Homo sapiens, UniProt Q8NER1). Description: 45Ca2+ uptake assay, antagonism of capsaicin. It is filed as cell-based.
The subject of experiment [2] is ICR mice. Description: Formalin test. It is filed as in vivo, mouse. To be noted: 40 mg/kg i.p., formalin assay phase 2. Put shortly:
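Male ICR mice (20-25 g, groups of 6-8) were housed at 22 ± 2 °C and 50 ± 5% humidity and acclimated to the chamber for at least 5 min. Test compound was given i.p. 30 min before 20 μL of 2% formalin in 0.9% saline was injected into the dorsal right hindpaw. Licking/biting time (s) was summed per 5-min block over 30 min: early phase 0-5 min, late phase 20-30 min.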

Experiment [3] addresses mu-opioid receptor (MOR) (Homo sapiens, UniProt P35372). As to the kind of experiment: MOR binding competition assay with [3H]DAMGO. To be noted: MOR binding Ki relative to morphine.

human TRPV1, sequence (Q8NER1 whole entry): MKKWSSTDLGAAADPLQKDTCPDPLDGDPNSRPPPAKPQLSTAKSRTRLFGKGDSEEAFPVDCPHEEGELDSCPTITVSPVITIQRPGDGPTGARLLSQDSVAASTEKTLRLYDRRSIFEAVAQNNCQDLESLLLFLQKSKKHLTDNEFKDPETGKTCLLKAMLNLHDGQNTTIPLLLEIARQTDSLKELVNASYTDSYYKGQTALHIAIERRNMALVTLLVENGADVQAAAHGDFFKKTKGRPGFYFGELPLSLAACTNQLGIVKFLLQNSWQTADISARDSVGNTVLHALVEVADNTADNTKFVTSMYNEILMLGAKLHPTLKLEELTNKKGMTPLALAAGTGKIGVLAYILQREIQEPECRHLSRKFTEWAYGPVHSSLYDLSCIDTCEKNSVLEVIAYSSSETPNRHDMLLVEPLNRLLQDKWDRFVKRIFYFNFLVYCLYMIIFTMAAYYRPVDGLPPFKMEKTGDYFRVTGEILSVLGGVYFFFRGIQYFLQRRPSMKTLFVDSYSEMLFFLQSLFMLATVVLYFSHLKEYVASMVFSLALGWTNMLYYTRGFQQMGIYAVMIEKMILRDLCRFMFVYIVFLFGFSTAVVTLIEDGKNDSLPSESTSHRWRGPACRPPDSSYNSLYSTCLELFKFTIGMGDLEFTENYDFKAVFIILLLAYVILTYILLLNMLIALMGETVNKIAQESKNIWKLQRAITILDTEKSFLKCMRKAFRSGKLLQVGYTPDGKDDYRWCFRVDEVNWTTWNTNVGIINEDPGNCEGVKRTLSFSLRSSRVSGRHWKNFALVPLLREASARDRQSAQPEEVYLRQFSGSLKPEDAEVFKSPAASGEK
mu-opioid receptor (MOR), sequence (P35372 whole entry, species assumed): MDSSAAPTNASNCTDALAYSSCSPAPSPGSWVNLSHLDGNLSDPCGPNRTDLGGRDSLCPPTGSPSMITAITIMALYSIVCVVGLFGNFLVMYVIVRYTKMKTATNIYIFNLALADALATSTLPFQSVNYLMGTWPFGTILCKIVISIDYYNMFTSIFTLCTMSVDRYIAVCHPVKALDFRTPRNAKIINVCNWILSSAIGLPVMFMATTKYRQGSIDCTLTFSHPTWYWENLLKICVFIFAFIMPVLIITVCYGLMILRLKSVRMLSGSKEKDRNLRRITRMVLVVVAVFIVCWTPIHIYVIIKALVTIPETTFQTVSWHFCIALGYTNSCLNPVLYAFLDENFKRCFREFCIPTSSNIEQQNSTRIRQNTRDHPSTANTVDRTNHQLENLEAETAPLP

In turn, `CC1CCN(c2nc(C(F)(F)F)ccc2CNC(=O)[C@@H](C)c2ccc(NS(C)(=O)=O)c(F)c2)CC1` [compound 1, reference compound] had a pKi in experiment [1] of 8.65.

For `CC(C(=O)NCc1ccc(C(F)(F)F)cc1N1CCC(Cc2ccccc2)(N(C)C)CC1)c1ccc(NS(C)(=O)=O)c(F)c1` (centres unmarked) [compound 11, N-(2-(4-Benzyl-4-(dimethylamino)piperidin-1-yl)-4-(trifluoromethyl)benzyl)-2-(3-fluoro-4-(methylsulfonamido)phenyl)propanamide], the pKi in experiment [1] is 8.09.

`CN(C)C1(Cc2ccccc2)CCN(c2cc(C(F)(F)F)ccc2CNC(=O)Nc2ccc(CNS(C)(=O)=O)c(F)c2)CC1` [compound 15, N-(4-(3-(2-(4-Benzyl-4-(dimethylamino)piperidin-1-yl)-4-(trifluoromethyl)benzyl)-ureido)-2-fluorobenzyl)methanesulfonamide]: the pKi in experiment [1] is 7.60. Against the preceding molecule, the pKi is 0.49 log units lower.

On to `CN(C)C1(Cc2ccccc2)CCN(c2cc(C(F)(F)F)ccc2CNC(=O)NCc2ccc(NS(C)(=O)=O)c(F)c2)CC1` [compound 17, N-(4-((3-(2-(4-Benzyl-4-(dimethylamino)piperidin-1-yl)-4-(trifluoromethyl)benzyl)-ureido)-methyl)-2-fluorophenyl)methanesulfonamide], for which, in experiment [1], the pKi is 7.07.

As to `CN(C)C1(Cc2ccccc2)CCN(c2cc(C(F)(F)F)ccc2CNC(=O)Nc2ccc(CO)c(F)c2)CC1` [compound 23, 1-(2-(4-Benzyl-4-(dimethylamino)piperidin-1-yl)-4-(trifluoromethyl)benzyl)-3-(3-fluoro-4-(hydroxymethyl)phenyl)urea], the pKi in experiment [1] is 7.09. The same measure, in the same setting: the same measure for `CN(C)C1(Cc2ccccc2)CCN(c2cc(C(F)(F)F)ccc2CNC(=O)Nc2ccc3c(c2)OCC3)CC1` [compound 33, 1-(2-(4-Benzyl-4-(dimethylamino)piperidin-1-yl)-4-(trifluoromethyl)benzyl)-3-(2,3-dihydrobenzofuran-6-yl)urea]: 7.50. Still for that read-out and setting: the same measure for `CN(C)C1(Cc2ccccc2)CCN(c2cc(C(F)(F)F)ccc2CNC(=O)Nc2cccc3[nH]c(=O)ccc23)CC1` [compound 35, 1-(2-(4-Benzyl-4-(dimethylamino)piperidin-1-yl)-4-(trifluoromethyl)benzyl)-3-(2-oxo-1,2-dihydroquinolin-5-yl)urea]: 7.51. On the same count and under the same terms, to `CN(C)C1(Cc2ccccc2)CCN(c2cc(C(F)(F)F)ccc2CNC(=O)Nc2ccc3cccnc3c2)CC1` [compound 44, 1-(2-(4-Benzyl-4-(dimethylamino)piperidin-1-yl)-4-(trifluoromethyl)benzyl)-3-(quinolin-7-yl)urea] belongs 7.38; to `CN(C)C1(Cc2ccccc2)CCN(c2cc(C(F)(F)F)ccc2CNC(=O)Nc2ccc3ccncc3c2)CC1` [compound 45, 1-(2-(4-Benzyl-4-(dimethylamino)piperidin-1-yl)-4-(trifluoromethyl)benzyl)-3-(isoquinolin-7-yl)urea], 7.25. In turn, `CN(C)C1(Cc2ccccc2)CCN(c2cc(C(F)(F)F)ccc2CNC(=O)Nc2ccc3cnccc3c2)CC1` [compound 46, 1-(2-(4-Benzyl-4-(dimethylamino)piperidin-1-yl)-4-(trifluoromethyl)benzyl)-3-(isoquinolin-6-yl)urea] had a pKi in experiment [1] of 6.81. Still for that read-out and setting: the same measure for `CN(C)C1(Cc2ccccc2)CCN(c2cc(C(F)(F)F)ccc2CNC(=O)Nc2cccc3ccncc23)CC1` [compound 47, 1-(2-(4-Benzyl-4-(dimethylamino)piperidin-1-yl)-4-(trifluoromethyl)benzyl)-3-(isoquinolin-8-yl)urea]: 7.73; for `CN(C)C1(Cc2ccccc2)CCN(c2cc(C(F)(F)F)ccc2CNC(=O)Nc2cccc3cnccc23)CC1` [compound 48, 1-(2-(4-Benzyl-4-(dimethylamino)piperidin-1-yl)-4-(trifluoromethyl)benzyl)-3-(isoquinolin-5-yl)urea]: 8.06.

As to `CN(C)C1(Cc2ccccc2)CCN(c2cc(C(F)(F)F)ccc2CNC(=O)Nc2cccc3ncccc23)CC1` [compound 49, 1-(2-(4-Benzyl-4-(dimethylamino)piperidin-1-yl)-4-(trifluoromethyl)benzyl)-3-(quinolin-5-yl)urea], in experiment [2], the “inhibition of pain behavior in phase 2” value is given as “completely”. Besides, the “fold less potent than morphine (MOR Ki)” value in experiment [3] was found to be 5 fold.
